In experiment [1] the target is T1, Toll-like receptor 4 (Homo sapiens, UniProt O00206). Kind of experiment: Inhibition of LPS-induced TLR4 activation in human whole blood assessed as inhibition of TNFalpha release at 500 uM preincubated for 5 to 10 mins. The gist of the method:
(§1)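 Fresh human blood anticoagulated with lepirudin, preincubated with compound 5–10 min at 37 °C, then stimulated with 100 ng/mL ultrapure E. coli 0111:B4 LPS, rotating 2 h at 37 °C. Stopped with EDTA 10 mM final; plasma TNF-α, IL-8 and IL-6 measured by singleplex Bio-plex, expressed as % of LPS without inhibitor. n = 3 or 9, paired two-sided t-test.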

The target in experiment [2] is T1, Toll-like receptor 4. The experiment is described as follows: Inhibition of LPS-induced TLR4 activation in human whole blood assessed as inhibition of IL-6 release preincubated for 5 to 10 mins. The gist of the method: as §1
Experiment [3] addresses T2, Toll-like receptor 4 (Mus musculus, UniProt Q9QUK6).
T2 sequence (Q9QUK6 whole entry): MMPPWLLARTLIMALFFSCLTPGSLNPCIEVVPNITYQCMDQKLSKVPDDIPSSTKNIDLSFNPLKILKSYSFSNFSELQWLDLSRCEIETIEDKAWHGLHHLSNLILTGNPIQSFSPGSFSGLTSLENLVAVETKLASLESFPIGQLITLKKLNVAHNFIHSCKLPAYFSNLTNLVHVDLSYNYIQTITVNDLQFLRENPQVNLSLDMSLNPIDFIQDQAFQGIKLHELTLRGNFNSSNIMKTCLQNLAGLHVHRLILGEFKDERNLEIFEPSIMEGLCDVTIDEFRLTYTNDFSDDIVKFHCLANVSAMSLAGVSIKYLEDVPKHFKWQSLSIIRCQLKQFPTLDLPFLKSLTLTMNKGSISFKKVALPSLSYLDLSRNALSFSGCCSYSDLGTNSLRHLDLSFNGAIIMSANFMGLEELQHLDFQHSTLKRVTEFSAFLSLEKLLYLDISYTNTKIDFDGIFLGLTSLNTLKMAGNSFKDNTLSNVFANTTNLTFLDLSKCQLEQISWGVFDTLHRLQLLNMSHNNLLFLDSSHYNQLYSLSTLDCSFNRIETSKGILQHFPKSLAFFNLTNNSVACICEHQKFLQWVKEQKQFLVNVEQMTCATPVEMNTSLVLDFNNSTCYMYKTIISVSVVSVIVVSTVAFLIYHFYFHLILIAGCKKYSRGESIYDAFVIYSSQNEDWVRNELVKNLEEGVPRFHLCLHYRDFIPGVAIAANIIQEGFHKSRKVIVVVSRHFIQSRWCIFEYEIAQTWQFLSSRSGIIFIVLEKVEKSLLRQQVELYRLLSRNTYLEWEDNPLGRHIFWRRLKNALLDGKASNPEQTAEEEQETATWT
The experiment is described as follows: Inhibition of LPS-induced TLR4 activation in mouse RAW264.7 cells assessed as reduction in NO production after 18 to 24 hrs. In kind it is cell-based. In outline:
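RAW264.7 cells, 100,000 per well, grown 24 h in RPMI with 10% FBS, then switched to unsupplemented RPMI. LPS and compound added together, 18–24 h at 37 °C. Medium nitrite measured with 2,3-diaminonaphthalene (ex 365/em 450 nm) against a nitrite standard curve. Quadruplicate; IC50 by a modified Kou-type method.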

Experiment [4] concerns the target T1, Toll-like receptor 4. The experiment is described as follows: Inhibition of LPS-induced TLR4 activation in human whole blood assessed as inhibition of TNFalpha release preincubated for 5 to 10 mins. In outline:
as §1

Experiment [5] addresses T1, Toll-like receptor 4. Kind of experiment: Inhibition of LPS-induced TLR4 activation in human whole blood assessed as reduction in plasma IL-6 level at 250 uM preincubated for 5 to 10 mins. The gist of the method: as §1

In general, inhibition refers to the change of the read-out against control, counted positive when it falls. By IC50 is commonly meant the concentration needed to halve the response being measured.

Molecules are shown by their SMILES. Active and inactive are the calls of the source. No cut-off for these calls is given here.

T1 sequence (O00206 whole entry): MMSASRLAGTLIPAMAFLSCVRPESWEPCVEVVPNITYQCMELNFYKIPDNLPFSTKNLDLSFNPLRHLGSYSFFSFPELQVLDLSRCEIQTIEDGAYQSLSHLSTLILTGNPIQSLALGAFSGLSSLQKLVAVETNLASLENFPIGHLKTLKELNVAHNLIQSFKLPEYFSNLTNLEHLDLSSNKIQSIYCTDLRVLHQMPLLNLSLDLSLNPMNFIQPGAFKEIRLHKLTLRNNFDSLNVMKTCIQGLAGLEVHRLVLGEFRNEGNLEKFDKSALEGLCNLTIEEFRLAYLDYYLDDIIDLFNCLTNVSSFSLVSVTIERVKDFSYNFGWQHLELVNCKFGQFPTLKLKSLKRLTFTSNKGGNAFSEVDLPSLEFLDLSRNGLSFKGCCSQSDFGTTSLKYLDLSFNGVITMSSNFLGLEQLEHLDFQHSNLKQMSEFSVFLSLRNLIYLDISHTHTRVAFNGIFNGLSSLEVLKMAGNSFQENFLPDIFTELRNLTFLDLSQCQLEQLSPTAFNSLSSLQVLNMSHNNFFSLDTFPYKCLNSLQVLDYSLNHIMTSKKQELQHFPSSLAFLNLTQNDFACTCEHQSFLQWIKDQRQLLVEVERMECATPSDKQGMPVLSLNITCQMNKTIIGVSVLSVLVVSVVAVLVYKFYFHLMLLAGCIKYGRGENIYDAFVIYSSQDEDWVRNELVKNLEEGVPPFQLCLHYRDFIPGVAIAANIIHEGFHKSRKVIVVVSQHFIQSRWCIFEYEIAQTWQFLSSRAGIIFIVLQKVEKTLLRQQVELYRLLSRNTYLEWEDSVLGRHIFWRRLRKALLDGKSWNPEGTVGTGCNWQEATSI

In the case of `CCOc1ccc(OCC(O)CN(C)Cc2c(C)nn(Cc3ccccc3Cl)c2C)cc1` (racemic), the inhibition entry in experiment [1] was “Active”. Besides, the IC50 in experiment [2] came out at 318 µM; in experiment [3], 27.8 µM; in experiment [4], 316 µM. In addition, the results for the inhibition entry in experiment [2], in experiment [4] and in experiment [5] were “Dose-dependent effect”, “Dose-dependent effect” and 50%, respectively.

Values taken from ChEMBL document CHEMBL1821673, “Development of β-amino alcohol derivatives that inhibit Toll-like receptor 4 mediated inflammatory response as potential antiseptics” (J Med Chem, 2011).
